What all share (format): functional
Assay [1] deals with Mycobacterium tuberculosis. Kind of assay: Antitubercular activity against PAS/INH/EMB/RMP-resistant Mycobacterium tuberculosis Spec.210 assessed as inhibition of microbial growth by classical test tube method. In short, it runs like this:
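Classical test-tube serial dilution in Youmans' modified Proskauer–Beck liquid medium with 10% bovine serum. Inoculum came from 14-day-old cultures. Compounds were given as DMSO solutions (stock 10 mg/ml), diluted geometrically in medium to 3.1–100 µg/ml, and incubated at 37 °C. MIC is the minimum concentration inhibiting growth relative to a no-compound control.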

The test system of assay [2] is Mycobacterium tuberculosis. Kind of assay: Antitubercular activity against PAS/INH/EMB/RMP-resistant Mycobacterium tuberculosis Spec.210 assessed as inhibition of microbial growth incubated for 1 week by MABA method. The note with it: Mycobacterium tuberculosis, 210, 168 h; time 1 weeks. The procedure, abridged:
(§1)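 Microplate Alamar Blue assay in Middlebrook 7H9 broth with 10% OADC. Inoculum from fresh LJ culture was adjusted to McFarland 1 and diluted 1:20. DMSO stocks were two-fold serially diluted to final 0.125–512 µg/ml, with growth and sterile controls. Plates ran 1 week at 37 °C, then Alamar blue was added for 24 h. MIC is the lowest concentration preventing the blue-to-pink change.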
On the technique in general: Alamar Blue is a resazurin reagent that responds to reducing activity.

Assay [3] has as its system Mycobacterium tuberculosis. Kind of assay: Antitubercular activity against INH-resistant Mycobacterium tuberculosis Spec.800 harboring InhA promoter mutation assessed as inhibition of microbial growth incubated for 1 week by MABA method. The conditions noted are these: time 1 weeks. The procedure, abridged:
as §1

Assay [4] concerns Mycobacterium tuberculosis. Kind of assay: Potency index, Ratio of rifampicin MIC to test compound MIC for antitubercular activity against PAS/INH/EMB/RMP-resistant Mycobacterium tuberculosis Spec.210 assessed as inhibition of microbial growth incubated for 1 week by MABA method. The note with it: time 1 weeks.
In assay [5] the test system is Mycobacterium tuberculosis. Kind of assay: Potency index, Ratio of ethambutol MIC to test compound MIC for antitubercular activity against PAS/INH/EMB/RMP-resistant Mycobacterium tuberculosis Spec.210 assessed as inhibition of microbial growth incubated for 1 week by MABA method. The conditions noted are these: time 1 weeks.
Assay [6] deals with Mycobacterium tuberculosis. Kind of assay: Potency index, Ratio of isoniazid MIC to test compound MIC for antitubercular activity against PAS/INH/EMB/RMP-resistant Mycobacterium tuberculosis Spec.210 assessed as inhibition of microbial growth incubated for 1 week by MABA method. The conditions noted are these: time 1 weeks.
Assay [7] concerns Mycobacterium tuberculosis. Kind of assay: Potency index, Ratio of streptomycin MIC to test compound MIC for antitubercular activity against PAS/INH/EMB/RMP-resistant Mycobacterium tuberculosis Spec.210 assessed as inhibition of microbial growth incubated for 1 week by MABA method. The conditions noted are these: time 1 weeks.

The MIC is the smallest concentration in the dilution series that meets the test's criterion for growth inhibition.

Take `COc1ccc(NC(S)=Nc2ccc(F)cc2)cc1`: the MIC in assay [1] is 100 µg/mL.

Take `COc1ccc(NC(=S)Nc2cccc(Cl)c2)cc1`: in assay [1], the MIC was 100 µg/mL.

`COc1ccc(Nc2nnnn2-c2ccc(Cl)cc2)cc1`: the MIC in assay [2] worked out at 8 µg/mL; in assay [3], 128 µg/mL. Also, the Ratio in assay [4], in assay [5], in assay [6] and in assay [7] was 2 throughout.

Turning to `COc1ccc(-n2nnnc2Nc2ccccc2Br)cc1`, the MIC worked out at 64 µg/mL in assay [2] and 512 µg/mL in assay [3].

As for `COc1ccc(-n2nnnc2Nc2ccccc2F)cc1`, the MIC in assay [2] amounted to 16 µg/mL.

Take `COc1ccc(Nc2nnnn2-c2cccc(Cl)c2)cc1`: the MIC in assay [2] came out at 8 µg/mL; in assay [3] it was 128 µg/mL. Also, the Ratio in assay [4], in assay [5], in assay [6] and in assay [7] was 2 throughout.

Take `COc1ccc(-n2nnnc2Nc2cccc(F)c2)cc1`: the MIC in assay [2] came out at 8 µg/mL; in assay [3], 256 µg/mL. Also, the Ratio in assay [4], in assay [5], in assay [6] and in assay [7] was 2 each time.

As to `COc1ccc(-n2nnnc2Nc2cccc(Cl)c2)cc1`, the MIC in assay [2] was determined as 32 µg/mL; in assay [3], 256 µg/mL.

Regarding `COc1ccc(-n2nnnc2Nc2ccccc2Cl)cc1`, the MIC in assay [2] came to 8 µg/mL; in assay [3], 256 µg/mL. Also, the Ratio in assay [4], in assay [5], in assay [6] and in assay [7] was 2 in each case.

As for `COc1ccc(-n2nnnc2Nc2ccc(Cl)cc2)cc1`, the MIC was found to be 16 µg/mL in assay [2] and 256 µg/mL in assay [3].

For `COc1ccc(NC(=S)Nc2ccc(Cl)cc2)cc1`, in assay [1], the MIC was 50 µg/mL.

`COc1ccc(Nc2nnnn2-c2ccccc2F)cc1`: the MIC in assay [2] amounted to 16 µg/mL.

For the molecule `COc1ccc(-n2nnnc2Nc2ccc(F)cc2)cc1`, the values for the MIC in assay [2] and in assay [3] were 32 µg/mL and 512 µg/mL, respectively.

Regarding `COc1ccc(NC(=S)Nc2cccc(Br)c2)cc1`, the MIC in assay [1] was found to be 50 µg/mL.

As for `COc1ccc(NC(=S)Nc2ccccc2Br)cc1`, the MIC in assay [1] stood at 50 µg/mL.

With `COc1ccc(Nc2nnnn2-c2ccccc2Br)cc1`, the figures for the MIC in assay [2] and in assay [3] were 16 µg/mL and 256 µg/mL, respectively.

Consider `COc1ccc(NC(=S)Nc2ccc(Br)cc2)cc1`, for which the MIC in assay [1] was above 100 µg/mL.

Take `COc1ccc(NC(=S)Nc2ccccc2Cl)cc1`: in assay [1], the MIC worked out at 50 µg/mL.

`COc1ccc(Nc2nnnn2-c2cccc(Br)c2)cc1`: the MIC came out at 16 µg/mL in assay [2] and 256 µg/mL in assay [3].

Regarding `COc1ccc(Nc2nnnn2-c2ccc(Br)cc2)cc1`, the MIC in assay [2] was found to be 16 µg/mL; in assay [3] it was 256 µg/mL.

Regarding `COc1ccc(Nc2nnnn2-c2ccc(F)cc2)cc1`, the MIC in assay [2] was 8 µg/mL; in assay [3], 128 µg/mL. The Ratio in assay [4], in assay [5], in assay [6] and in assay [7] was 2 in each case.

Consider `COc1ccc(NC(=S)Nc2cccc(F)c2)cc1`, for which the MIC in assay [1] is 100 µg/mL.

Turning to `COc1ccc(Nc2nnnn2-c2ccccc2Cl)cc1`, the MIC in assay [2] turned out to be 8 µg/mL; in assay [3], 128 µg/mL. The Ratio in assay [4], in assay [5], in assay [6] and in assay [7] was 2 throughout.

`COc1ccc(Nc2nnnn2-c2cccc(F)c2)cc1`: the minimal inhibitory concentration (MIC) is 16 µg/mL in assay [2] and 256 µg/mL in assay [3].

As for `COc1ccc(NC(=S)Nc2ccccc2F)cc1`, the MIC in assay [1] is 100 µg/mL.

In the case of `CC[C@@H](CO)NCCN[C@@H](CC)CO` [ETHAMBUTOL], the MIC in assay [2] turned out to be 32 µg/mL; in assay [3] it was 2 µg/mL; in assay [1], 50 µg/mL.

Consider `NNC(=O)c1ccncc1` [ISONIAZID], for which the MIC in assay [2] is 16 µg/mL; in assay [3], 2 µg/mL; in assay [1] it was 12.5 µg/mL.

In the case of `CO[C@H]1/C=C/O[C@@]2(C)Oc3c(C)c(O)c4c(O)c(c(/C=N/N5CCN(C)CC5)c(O)c4c3C2=O)NC(=O)/C(C)=C\C=C\[C@H](C)[C@H](O)[C@@H](C)[C@@H](O)[C@@H](C)[C@H](OC(C)=O)[C@@H]1C` [RIFAMPIN], the MIC came to 32 µg/mL in assay [2], 1 µg/mL in assay [3] and 50 µg/mL in assay [1].

Regarding `CN[C@@H]1[C@H](O[C@H]2[C@H](O[C@H]3[C@H](O)[C@@H](O)[C@H](N=C(N)N)[C@@H](O)[C@@H]3N=C(N)N)O[C@@H](C)[C@]2(O)C=O)O[C@@H](CO)[C@H](O)[C@H]1O` [STREPTOMYCIN], the MIC in assay [2] turned out to be 16 µg/mL; in assay [3], 1 µg/mL; in assay [1] it was 25 µg/mL.
